This is a sample that favours compounds with a hit; in the whole collection about 3.8% have one here.
KCNK3 block: human KCNK3 channel inhibition, primary screen. O14649. CHO-KCNK3 thallium flux, FluxOR fluorescence; hits give low values. B-score at 10 µM. actives 0.84% (n = 340,000);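 active means B-score under library mean minus 4 SD, starting fluorescence ratio at most library mean plus 5 SD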;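 further: more negative B-score means stronger inhibition of thallium flux through KCNK3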
Kir21 block: inhibitors of mouse Kir2.1 inward-rectifier potassium channel; AID 1672; actives 0.85% (n = 310,000); HEK293-Kir2.1, FluxOR thallium flux fluorescence; hits give low values; B-score at 10 µM;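 active means fluorescence ratio B-score at or below minus 3 SD of library scores, with starting-brightness B-score within 2 SD, cut at about -4.2 in these data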;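 further: channel flux triggered by added potassium and thallium sulfate stimulus; B-score of peak minus minimum fluorescence over baseline after thallium stimulus; more negative B-score means stronger Kir2.1 block with less thallium influx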
Target sequence (P35561 whole entry, looked up): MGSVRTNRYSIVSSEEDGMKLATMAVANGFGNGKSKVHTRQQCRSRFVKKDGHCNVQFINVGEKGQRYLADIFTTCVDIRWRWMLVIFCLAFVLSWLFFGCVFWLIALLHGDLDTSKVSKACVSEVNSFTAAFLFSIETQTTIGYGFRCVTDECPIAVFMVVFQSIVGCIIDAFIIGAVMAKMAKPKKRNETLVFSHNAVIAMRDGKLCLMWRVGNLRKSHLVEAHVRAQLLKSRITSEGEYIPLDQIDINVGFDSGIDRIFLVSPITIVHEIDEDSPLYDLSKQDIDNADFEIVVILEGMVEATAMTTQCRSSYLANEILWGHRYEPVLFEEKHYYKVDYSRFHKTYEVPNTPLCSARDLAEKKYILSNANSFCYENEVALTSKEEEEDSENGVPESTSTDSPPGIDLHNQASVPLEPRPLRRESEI
KCNK9 inh: inhibitors of human KCNK9 two-pore domain potassium channel | Q9NPC2 | HEK293 KCNK9, FluxOR thallium flux fluorescence; hits give low values | B-score at 10 µM | actives 1.2% (n = 310,000) | AID 488922;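 active means ratio B-score over 3 SD below the library mean, with starting fluorescence within 5 SD of its mean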;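 further: negative B-score means less thallium flux so channel inhibition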
KCNQ1 act: human KCNQ1 channel potentiation or activation; B-score at 10 µM; actives 0.35% (n = 310,000); CHO-K1 KCNQ1, thallium flux FluxOR fluorescence; hits give high values; AID 2648; P51787;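 active means fluorescence ratio B-score, a plate-corrected score, at least three library SD, with initial intensity B-score within 5 SD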
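Assay system: CHO-K1 cells stably expressing KCNQ1; Medium: assay buffer with matched DMSO; Also added: K+/Tl+ depolarizing stimulus; Dosing: single dose; Timing: dye 90 min, compound 20 min, room temperature; Measured by: kinetic FluxOR thallium fluorescence, 10-s 1-Hz baseline, 110-s post-stimulus read; Read-out: peak-minus-minimum fluorescence over initial fluorescence, negative-control normalized, B-scored.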
hERG rescue: compounds protecting human hERG from proarrhythmic drug block; CHO-hERG, FluxOR thallium flux, dofetilide IC70 present; activation (rescue from dofetilide block), less the hit threshold, % at 10 µM; actives 0.51% (n = 310,000);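 active means activation above the mean of controls blocked by dofetilide plus 5 SD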;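 further: thallium influx through hERG after potassium depolarization seen as dye fluorescence rise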
KCNQ1 block: inhibitors of human KCNQ1 potassium channel; B-score at 10 µM; actives 1.3% (n = 310,000); AID 2642; CHO-K1 KCNQ1, FluxOR thallium flux fluorescence; hits give high values;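 active means compounds whose thallium flux B-score, printed positive for inhibition, exceeds three library SD while starting fluorescence stays within three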;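 further: channel opened by potassium depolarization with thallium stimulus after 20 min compound exposure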
A number is an active result; n = inactive; x = not tested or not shown.

SMILES | KCNK3 block | Kir21 block | KCNK9 inh | KCNQ1 act | hERG rescue | KCNQ1 block
CC(=O)c1cc(F)ccc1OCC(=O)N1CCCc2ccccc21 | n | -6.5 | n | n | n | n
Cc1ccc(C#CC[N+]2(CC#Cc3ccc(C)cc3)CCCCC2)cc1 | n | -6.81 | n | n | n | 12
O=C(COC(=O)CNC(=O)c1cccs1)Nc1ccc(C(F)(F)F)cc1[N+](=O)[O-] | n | n | n | n | n | n
Cc1cc2c(=O)[nH]c(Cc3ccccc3)nc2s1 | n | n | n | n | n | n
O=C1CSC(c2ccccc2)N1CCc1ccccc1 (configuration not stated) | n | -4.25 | n | n | n | n
CCCSc1nc(C)cc(C)c1S(=O)(=O)c1ccccc1C | n | n | -7.5 | n | n | n
CCn1c(SCC(=O)N2CCCCC2C)nc2c1c(=O)n(C)c(=O)n2C (configuration not stated) | n | n | n | n | n | n
O=C(COc1ccc(F)cc1)N1c2ccccc2CCc2ccccc21 | n | n | n | n | n | n
O=C(c1ccccc1)c1ccc(OCC(O)CNCc2cccc(Cl)c2)cc1 (configuration not stated) | n | -8.4 | n | n | n | n
O=C(NC1CC1)C1=C[C@H](c2csc3ccccc23)C[C@H](OCc2ccc(CO)cc2)O1 | n | n | n | n | n | n
COc1ccc(NC(=O)CC2CCCCC2)cc1OC | n | n | n | n | 5.7 | n
O=C(CCCc1nc2ccccc2s1)NCc1ccccc1 | n | n | n | n | n | n
CC(=O)NN1C(=O)c2ccc3c4c(ccc(c24)C1=O)C(=O)N(NC(C)=O)C3=O | n | n | n | n | n | n
CCN(Cc1ccccc1)C(c1ccccn1)c1nnnn1C(C)(C)CC (configuration not stated) | n | n | -8 | n | n | n
COc1ccc(CCNC(=O)c2cccc(C(=O)NCCc3ccc(OC)cc3)n2)cc1 | n | n | n | n | n | n
Cc1ccc(S(=O)(=O)NCCSc2nnnn2-c2ccccc2)cc1 | n | -7.08 | n | n | n | n
CSc1ccc(C(=O)C2CCCN(Cc3ccc(N4CCNC4=O)cc3)C2)cc1 (configuration not stated) | n | n | n | n | n | n
CCN1/C(=C/c2ccc3ccccc3[n+]2CCCS(=O)(=O)[O-])C=Cc2cc(C)ccc21 | n | n | n | n | n | n
COc1cc(/C=C(\C#N)C(=O)c2c[nH]c3ccccc23)cc(OC)c1O | n | n | n | n | n | 7
COc1ccc(-c2cc(C(F)(F)F)n3ncc(C(=O)NCc4ccco4)c3n2)cc1 | n | n | n | n | n | n
COc1cccc(NC(=O)CSc2nc3ccccc3c(=O)n2CCCC(=O)NCC2CCCO2)c1 (configuration not stated) | n | n | n | n | n | n
CC(C)c1ccccc1NC(=O)CNCCOc1ccccc1F | n | n | n | n | n | 6
CCc1ccc(NC(=O)C(=O)NNC(=O)c2cccc(OC)c2)cc1 | n | n | n | 76 | 38 | n
c1ccc(CN(Cc2cccs2)C(c2cccs2)c2nnnn2C2CCCC2)cc1 (configuration not stated) | n | n | -7.5 | n | n | n
CCOc1ccc(/C=N/NC(=O)NC23CC4CC(CC(C4)C2)C3)cc1O | n | n | n | n | n | 9
SMILES | KCNK3 block | Kir21 block | KCNK9 inh | KCNQ1 act | hERG rescue | KCNQ1 block
CN(CC(=O)Nc1cccc(F)c1)C(=O)c1cc(S(=O)(=O)N2CCCCC2)ccc1N1CCOCC1 | n | n | n | n | n | n
O=C(NC(=S)N1CCc2ccccc21)c1ccccc1Br | n | n | n | 45 | 52 | n
CC(=O)N(C)c1ccc(NS(=O)(=O)c2cc(Cl)ccc2Cl)cc1 | n | n | n | n | n | n
O=C(NC(=S)Nc1ccccc1N1CCCC1)c1ccccc1Br | n | n | n | 16 | 14 | n
Cc1ccc(NC(=O)CN2C(=O)CC(C)S(=O)(=O)c3ccccc32)cc1 (configuration not stated) | n | n | n | n | n | n
COC(=O)c1ccccc1NC(=O)/C=C/C(=O)O | n | n | n | n | n | n
COc1c(C)cccc1C(=O)Nc1ccc(OCC(=O)N2CCOCC2)cc1C | n | n | n | n | n | n
CCOC(=O)CC(NC(=O)c1cccs1)c1ccc(OCC)cc1 (configuration not stated) | n | n | n | n | 8.6 | n
c1ccc(Cc2nc3ccccc3s2)cc1 | n | x | x | x | x | x
CC(C)C1COC(c2cccc3ccccc23)=N1 (configuration not stated) | n | n | n | n | n | n
O=C(CCN1C(=O)C2CCCCC2C1=O)N1CCN(S(=O)(=O)c2ccccc2)CC1 (configuration not stated) | n | n | n | n | n | n
CCN(CC)CC(=O)Nc1ccc2c(c1)Nc1ccccc1CC2 | n | -5.57 | n | 8 | n | n
O=C1CCN2C=Nc3cccc4ccc1c2c34 | n | n | n | n | n | 25
CC(C)CCN(N=O)[C@@H](Cc1ccccc1)CN(N=O)[C@@H](Cc1ccccc1)CN(C)N=O | n | n | n | n | n | n
N#C/C(=C\c1ccc(C#N)cc1)C(=O)N1CCCC1 | n | n | n | n | n | 6
NC(=O)c1ccccc1NC(=O)N1CCOCC1 | n | n | n | 9 | n | n
Cc1ccc(S(=O)(=O)NC(=O)c2cc(C)n(-c3ccccc3)c2C)cc1 | n | n | n | n | n | n
c1ccc2c(c1)oc1c(N3CCN(Cc4ccc5c(c4)OCO5)CC3)ncnc12 | -9.52 | n | n | n | n | n
O=C(CCN1Cc2ccccc2C1)c1ccc2c(c1)OCCO2 | n | n | n | 8 | n | n
Cn1nc(-c2ccc(Cl)cc2)c2cc(C(=O)N3CCN(c4ccccn4)CC3)sc21 | -13 | n | n | n | n | n
O=C(O)c1ccccc1C(=O)OCc1c(-c2ccccc2)ncc2ccccc12 | n | x | x | x | x | x
CC1(C)Cc2c(sc(NC(=O)C(=O)N3CCCCC3)c2C(=O)O)CO1 | n | n | n | n | n | n
O=C(COc1ccccc1)N1CCN(S(=O)(=O)c2cccs2)CC1 | n | n | n | 9 | n | n
CN(c1ccccc1)c1ccc(/C=C/[N+](=O)[O-])cc1 | n | -11 | n | n | n | n
O=[N+]([O-])c1ccc(O)c(/C=N\N=C2c3ccccc3-c3ccccc32)c1 | n | n | n | n | n | 7
COCCN1C(=O)N[C@@H](c2cccc(F)c2)C(C(=O)OC)=C1C | n | n | n | n | 4.9 | n
CCN(CC)S(=O)(=O)c1ccc(Cl)c(C(=O)Nc2ccc(Cl)cc2[N+](=O)[O-])c1 | n | n | -6.6 | n | n | n
CC1CCN(C(=O)CCC(=O)N2CC(C)Oc3ccccc32)CC1 (configuration not stated) | n | n | n | n | n | n
O=[N+]([O-])c1ccc(NNC(=S)Nc2ccc(F)cc2)cc1 | n | n | n | n | n | 7

Assay outcomes from PubChem.
